# Test results published in ChEMBL document CHEMBL2069278, “Novel substituted benzothiophene and thienothiophene carboxanilides and quinolones: synthesis, photochemical synthesis, DNA-binding properties, antitumor evaluation and 3D-derived QSAR analysis” (J Med Chem, 2012).
# Activity calls are given as the source filed them. The rule behind the calls is not given here.
# Legend:
# [1] = target: T1, DNA topoisomerase 1 (Homo sapiens) (UniProt P11387); assay: Inhibition of human topoisomerase 1-mediated supercoiled pUC19 plasmid DNA relaxation at 0.5 to 2 uM incubated for 45 mins followed by enzyme addition measured after 30 mins by agarose gel electrophoresis
# T1 sequence (whole entry): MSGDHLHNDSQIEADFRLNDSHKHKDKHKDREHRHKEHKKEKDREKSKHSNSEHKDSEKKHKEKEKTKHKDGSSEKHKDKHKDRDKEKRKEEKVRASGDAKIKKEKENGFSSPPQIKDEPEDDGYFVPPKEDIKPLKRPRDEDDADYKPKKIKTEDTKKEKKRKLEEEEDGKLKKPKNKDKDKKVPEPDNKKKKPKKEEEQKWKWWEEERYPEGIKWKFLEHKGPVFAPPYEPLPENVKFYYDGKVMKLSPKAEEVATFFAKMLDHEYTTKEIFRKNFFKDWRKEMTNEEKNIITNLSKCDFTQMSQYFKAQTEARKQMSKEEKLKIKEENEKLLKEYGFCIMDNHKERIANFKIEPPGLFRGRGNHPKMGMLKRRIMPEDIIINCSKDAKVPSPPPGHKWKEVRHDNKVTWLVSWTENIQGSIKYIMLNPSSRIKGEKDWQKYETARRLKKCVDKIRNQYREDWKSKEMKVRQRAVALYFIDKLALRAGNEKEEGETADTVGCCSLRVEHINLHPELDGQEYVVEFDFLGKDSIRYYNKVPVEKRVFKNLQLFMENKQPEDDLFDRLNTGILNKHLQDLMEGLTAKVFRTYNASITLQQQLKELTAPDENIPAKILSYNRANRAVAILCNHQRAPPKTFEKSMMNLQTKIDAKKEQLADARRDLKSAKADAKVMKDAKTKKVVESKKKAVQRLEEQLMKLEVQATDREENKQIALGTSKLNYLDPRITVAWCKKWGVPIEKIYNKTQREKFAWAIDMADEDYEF
# In short: (§1)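 Graded compound concentrations preincubated with supercoiled pUC19, then 4 units human topoisomerase I, 37 °C for 45 min in relaxation buffer; stopped with 0.25% SDS and 250 μg/mL proteinase K, 30 min at 50 °C; 1% agarose gel without ethidium bromide, 2 h at 120 V in TBE, then stained with ethidium bromide.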
# [2] = test system: Nucleic Acid; assay: Binding affinity to AT rich site of Pvu2 DNA by densitometric analysis; format: nucleic-acid assay
# In short: (§2)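 265 bp EcoRI/PvuII pBluescript fragment, 3′-end labeled with α-[32P]dATP by Klenow. Compounds at increasing concentrations pre-equilibrated with DNA 15 min at 37 °C, then DNase I (final 0.002 unit/mL) in 20 mM NaCl, 2 mM MgCl2, 2 mM MnCl2, pH 7.3, 4 min digestion; products resolved on denaturing 8% polyacrylamide/8 M urea gel, G-track for base positions.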
# [3] = test system: Nucleic Acid; assay: Binding affinity to calf thymus DNA assessed as change in melting temperature at drug/base pair ratio of 0.25 by UV-visible spectrophotometric analysis; format: nucleic-acid assay; conditions: Bos taurus
# In short: (§3)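 Melting: 20 μM CT-DNA or poly(dAdT)2 alone or with compound (drug/base pair ratio 0.01−0.5) in BPE buffer (6 mM Na2HPO4, 2 mM NaH2PO4, 1 mM EDTA, pH 7.1); A260 read each minute from 20 to 100 °C at 1 °C/min; Tm from midpoint of hyperchromic transition (first-derivative plots); ΔTm = Tm[drug+DNA] − Tm[DNA alone].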
# [4] = test system: HCT-116; assay: Induction of cell cycle arrest in human HCT116 cells assessed as accumulation at G2/M phase at 1 to 5 uM by propidium iodide based flow cytometry; format: functional; conditions: TDE = time-dependent effect
# In short: (§4)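 HCT116 cells (2 × 10^5 per well) treated after 24 h with 1 or 5 μM for 24 and 48 h; floating and attached cells pooled, fixed in 70% ethanol, stained with 50 μg/mL propidium iodide plus RNase A; 20 000 events by flow cytometry; phase percentages from DNA histograms; duplicate, repeated at least twice.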
# [5] = test system: SW-620; assay: Cytotoxicity against human SW620 cells after 72 hrs by MTT assay; format: functional, cell-based; conditions: SW-620, 72 h
# In short: (§5)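 Cells seeded on day 0 at 1 × 10^4 to 3 × 10^4 cells/mL (adherent lines in DMEM, MOLT-4 in suspension in RPMI, 10% FBS, 37 °C, 5% CO2); 10-fold dilutions 10−8–10−4 M for 72 h; MTT, OD 570 nm; percentage growth versus time-zero and control; IC50 by linear regression; quadruplicate, at least two experiments.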
# [6] = test system: HCT-116; assay: Induction of cell cycle arrest in human HCT116 cells assessed as accumulation at G2/M phase after 24 to 48 hrs by propidium iodide based flow cytometry; format: functional; in short: as §4
# [7] = test system: HCT-116; assay: Cytotoxicity against human HCT116 cells after 72 hrs by MTT assay; format: functional, cell-based; conditions: HCT-116, 72 h; in short: as §5
# [8] = test system: MCF7; assay: Cytotoxicity against human MCF7 cells after 72 hrs by MTT assay; format: functional, cell-based; conditions: MCF7, 72 h; in short: as §5
# [9] = test system: Nucleic Acid; assay: Binding affinity to calf thymus DNA assessed as change in melting temperature at drug/base pair ratio of 0.025 by UV-visible spectrophotometric analysis; format: nucleic-acid assay; conditions: Bos taurus; in short: as §3
# [10] = test system: Nucleic Acid; assay: Binding affinity to calf thymus DNA assessed as change in melting temperature at drug/base pair ratio of 0.01 by UV-visible spectrophotometric analysis; format: nucleic-acid assay; conditions: Bos taurus; in short: as §3
# [11] = test system: HCT-116; assay: Induction of cell cycle arrest in human HCT116 cells assessed as accumulation at G1 phase after 24 to 48 hrs by propidium iodide based flow cytometry; format: functional; in short: as §4
# [12] = test system: Nucleic Acid; assay: Binding affinity to radiolabeled Pvu2 DNA after 15 mins by Dnase1 footprinting assay; format: nucleic-acid assay; in short: as §2
# [13] = test system: NCI-H460; assay: Cytotoxicity against human H460 cells after 72 hrs by MTT assay; format: functional, cell-based; conditions: NCI-H460, 72 h; in short: as §5
# [14] = test system: HCT-116; assay: Induction of cell cycle arrest in human HCT116 cells assessed as accumulation at G1 phase at 1 to 5 uM by propidium iodide based flow cytometry; format: functional; conditions: TDE = time-dependent effect; in short: as §4
# [15] = test system: Nucleic Acid; assay: Binding affinity to calf thymus DNA assessed as change in melting temperature at drug/base pair ratio of 0.1 by UV-visible spectrophotometric analysis; format: nucleic-acid assay; conditions: Bos taurus; in short: as §3
# [16] = target: DNA topoisomerase 2-alpha (Homo sapiens) (UniProt P11388); assay: Inhibition of human topoisomerase 2-mediated DNA cleavage at 50 uM incubated for 45 mins followed by enzyme addition measured after 30 mins by agarose gel electrophoresis
# DNA topoisomerase 2-alpha (Homo sapiens), sequence (P11388 whole entry): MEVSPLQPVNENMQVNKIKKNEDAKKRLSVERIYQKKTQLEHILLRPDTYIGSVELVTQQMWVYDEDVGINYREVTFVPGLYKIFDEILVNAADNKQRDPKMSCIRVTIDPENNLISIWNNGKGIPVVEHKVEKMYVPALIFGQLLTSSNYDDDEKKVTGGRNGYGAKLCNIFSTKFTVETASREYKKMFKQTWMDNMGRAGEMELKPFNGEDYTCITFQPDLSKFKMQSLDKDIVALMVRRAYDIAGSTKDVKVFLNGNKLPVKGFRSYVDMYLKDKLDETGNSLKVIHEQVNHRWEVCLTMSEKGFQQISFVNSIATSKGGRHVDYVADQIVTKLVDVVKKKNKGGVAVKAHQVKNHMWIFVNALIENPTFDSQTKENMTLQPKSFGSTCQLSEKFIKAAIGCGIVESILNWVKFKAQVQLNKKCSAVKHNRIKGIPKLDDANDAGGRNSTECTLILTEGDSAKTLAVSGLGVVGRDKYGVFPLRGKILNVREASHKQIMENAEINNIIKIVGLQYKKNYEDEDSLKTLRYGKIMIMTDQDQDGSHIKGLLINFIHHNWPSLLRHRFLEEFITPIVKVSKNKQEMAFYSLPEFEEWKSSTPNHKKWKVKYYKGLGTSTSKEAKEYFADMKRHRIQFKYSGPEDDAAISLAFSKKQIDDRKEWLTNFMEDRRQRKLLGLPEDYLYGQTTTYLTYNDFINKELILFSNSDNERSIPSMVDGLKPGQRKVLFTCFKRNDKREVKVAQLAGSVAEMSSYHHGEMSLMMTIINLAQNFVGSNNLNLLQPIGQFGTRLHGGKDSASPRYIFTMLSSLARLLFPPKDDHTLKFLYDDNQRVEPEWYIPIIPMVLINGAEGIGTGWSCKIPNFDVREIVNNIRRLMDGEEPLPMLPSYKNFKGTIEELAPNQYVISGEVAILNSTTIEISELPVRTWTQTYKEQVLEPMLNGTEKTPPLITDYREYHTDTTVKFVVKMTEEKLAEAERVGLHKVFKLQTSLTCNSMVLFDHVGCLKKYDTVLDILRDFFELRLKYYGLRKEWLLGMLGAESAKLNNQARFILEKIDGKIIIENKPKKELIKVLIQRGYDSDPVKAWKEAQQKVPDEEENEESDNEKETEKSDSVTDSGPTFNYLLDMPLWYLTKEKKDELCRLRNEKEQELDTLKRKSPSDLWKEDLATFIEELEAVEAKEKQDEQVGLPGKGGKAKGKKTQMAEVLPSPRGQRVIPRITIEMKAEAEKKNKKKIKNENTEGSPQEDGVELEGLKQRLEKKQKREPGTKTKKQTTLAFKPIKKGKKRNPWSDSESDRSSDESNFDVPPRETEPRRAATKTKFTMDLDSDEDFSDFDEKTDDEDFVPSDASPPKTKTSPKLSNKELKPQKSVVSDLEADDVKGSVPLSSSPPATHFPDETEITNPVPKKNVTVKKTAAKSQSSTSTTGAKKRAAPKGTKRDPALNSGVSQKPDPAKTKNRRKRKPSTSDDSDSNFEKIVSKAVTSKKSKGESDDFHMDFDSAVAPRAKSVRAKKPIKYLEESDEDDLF
# In short: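 Compounds (50 μM) incubated with 350 ng supercoiled pUC19 before topoisomerase II addition; gel quantified for percentage poisoning normalized to etoposide at the same concentration.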
# [17] = test system: MOLT-4; assay: Cytotoxicity against human MOLT4 cells after 72 hrs by MTT assay; format: functional, cell-based; conditions: MOLT-4, 72 h; in short: as §5
# [18] = test system: Nucleic Acid; assay: Binding affinity to Poly (dAdT)2 DNA assessed as change in melting temperature at drug/base pair ratio of 0.025 by UV-visible spectrophotometric analysis; format: nucleic-acid assay; in short: as §3
# [19] = test system: Nucleic Acid; assay: Binding affinity to calf thymus DNA assessed as DNA intercalation at 50 uM by circular dichroism spectra analysis; format: nucleic-acid assay; conditions: Bos taurus
# In short: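 CD: 50 μM compound with 200 μM CT-DNA in BPE buffer, alone or plus 10 or 100 mM NaCl; spectra 480–230 nm, 10 mm quartz cell, 20 °C; compound without DNA as control for intrinsic CD.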
# [20] = test system: Nucleic Acid; assay: Binding affinity to calf thymus DNA assessed as change in melting temperature at drug/base pair ratio of 0.5 by UV-visible spectrophotometric analysis; format: nucleic-acid assay; conditions: Bos taurus; in short: as §3
# [21] = test system: Nucleic Acid; assay: Binding affinity to Poly (dAdT)2 DNA assessed as DNA intercalation at 20 uM by circular dichroism spectra analysis; format: nucleic-acid assay
# In short: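 CD: compound titrated against poly(dAdT)2, or poly(dAdT)2 titrated with compound from 1 to 200 μM, in BPE buffer (pH 7.1); spectra from 480 to 230 nm in 10 mm quartz cell at 20 °C; peak position and intensity followed.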
# [22] = target: T1, DNA topoisomerase 1 (Homo sapiens); assay: Inhibition of human topoisomerase 1-mediated supercoiled pUC19 plasmid DNA relaxation at 10 uM incubated for 45 mins followed by enzyme addition measured after 30 mins by agarose gel electrophoresis; in short: as §1
# [23] = test system: Nucleic Acid; assay: Binding affinity to Poly (dAdT)2 DNA assessed as change in melting temperature at drug/base pair ratio of 0.01 by UV-visible spectrophotometric analysis; format: nucleic-acid assay; in short: as §3
# [24] = test system: Nucleic Acid; assay: Binding affinity to Poly (dAdT)2 DNA assessed as change in melting temperature at drug/base pair ratio of 0.05 by UV-visible spectrophotometric analysis; format: nucleic-acid assay; in short: as §3
# [25] = test system: Nucleic Acid; assay: Binding affinity to Poly (dAdT)2 DNA assessed as change in melting temperature at drug/base pair ratio of 0.25 by UV-visible spectrophotometric analysis; format: nucleic-acid assay; in short: as §3
# [26] = target: T1, DNA topoisomerase 1 (Homo sapiens); assay: Inhibition of human topoisomerase 1-mediated DNA cleavage at 10 uM incubated for 45 mins followed by enzyme addition measured after 30 mins by agarose gel electrophoresis
# In short: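 Topo I cleavage run like the relaxation assay (pUC19, 4 units human topoisomerase I, 37 °C, 45 min; SDS/proteinase K stop), but samples run on 1% agarose gel containing ethidium bromide; camptothecin 20 μM as poisoning control.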
# [27] = test system: Nucleic Acid; assay: Binding affinity to Poly (dAdT)2 DNA assessed as change in melting temperature at drug/base pair ratio of 0.1 by UV-visible spectrophotometric analysis; format: nucleic-acid assay; in short: as §3
# [28] = test system: HCT-116; assay: Induction of cell cycle arrest in human HCT116 cells assessed as accumulation at G1 phase at 5 uM after 24 to 48 hrs by propidium iodide based flow cytometry; format: functional; in short: as §4
inhibition [1],Activity [2],ΔTm [3],ΔTm [9],ΔTm [10],Activity [12],ΔTm [15],inhibition [16],Activity [19],ΔTm [20],inhibition [22],SMILES,Activity [4],IC50 [5],Activity [6],IC50 [7],IC50 [8],Activity [11],IC50 [13],Activity [14],IC50 [17],further results
Active,inactive,18 °C,0.9 °C,0 °C,Active,4.9 °C,Active,–,–,–,O=c1[nH]c2ccc(C3=NCCN3)cc2c2c1sc1ccccc12,tde,700 nM,Dose-dependent effect,900 nM,1400 nM,Dose-dependent effect,1600 nM,tde,800 nM,–
–,Active,23.9 °C,2 °C,1 °C,Active,7.9 °C,Active,Active,28.4 °C,Active,O=C(Nc1ccc(C2=NCCN2)cc1)c1sc2cc(C3=NCCN3)ccc2c1Cl,tde,1400 nM,Dose-dependent effect,1700 nM,1500 nM,Dose-dependent effect,2600 nM,tde,1900 nM,ΔTm [18]: 2 °C; Activity [21]: Active; ΔTm [23]: 1 °C; ΔTm [24]: 5.9 °C; ΔTm [25]: 27.4 °C; inhibition [26]: Active; ΔTm [27]: 18.6 °C
Active,inactive,11 °C,–,–,Active,–,Active,–,14.6 °C,–,O=c1[nH]c2ccccc2c2c1sc1cc(C3=NCCN3)ccc12,–,1200 nM,–,1300 nM,1500 nM,–,1200 nM,–,800 nM,inhibition [26]: Active
–,inactive,5 °C,–,–,Active,–,Active,inactive,6.8 °C,Active,O=C(Nc1ccc(C2=NCCN2)cc1)c1sc2ccccc2c1Cl,tde,1200 nM,Dose-dependent effect,1800 nM,1600 nM,Dose-dependent effect,1000 nM,tde,2100 nM,Activity [28]: Active
